Measured values from different studies.
Each line is one published result; the experiments were not run side by side.
Medium: Caco-2

O=C(CCc1ccc(O)cc1)c1c(O)cc(O)cc1O[C@@H]1O[C@H](CO)[C@@H](O)[C@H](O)[C@H]1O gave a Papp A→B of 2.94 ×10⁻⁶ cm/s (100 µg/mL; 2 h).
With O=c1c(O[C@@H]2O[C@H](CO)[C@H](O)[C@H](O)[C@H]2O)c(-c2ccc(O)c(O)c2)oc2cc(O)cc(O)c12 the Papp A→B was 0.349 ×10⁻⁶ cm/s (200 µg/mL).
With COc1ccc(-c2coc3cc(O)ccc3c2=O)cc1 the Papp A→B was 4.66 ×10⁻⁶ cm/s (100 µg/mL; 2 h).
CN(C)CCc1c[nH]c2ccc(C[C@H]3COC(=O)N3)cc12 gave a Papp A→B of 0.56 ×10⁻⁶ cm/s (5 µM; 2 h).
Oc1cc(O)c2c(c1)O[C@H](c1ccc(O)c(O)c1)[C@@H](O)C2 gave a Papp A→B of 11.7 ×10⁻⁶ cm/s (100 µg/mL; 2 h).
For CCCCCOC(=O)Nc1nc(=O)n([C@@H]2O[C@H](C)[C@@H](O)[C@H]2O)cc1F, the Papp A→B was 3.24 ×10⁻⁶ cm/s (4 h).
The Papp A→B of Nc1nc2c(ncn2COCCO)c(=O)[nH]1 is reported as 0.18 ×10⁻⁶ cm/s (5 µM; 2 h).
With CNC(C)(C)COCC(=O)N1CCC[C@H](C(=O)NCc2nc(-c3ccc(C(F)(F)F)cc3)cs2)C1 the Papp A→B was 0.19 ×10⁻⁶ cm/s (pH 7.4).
The Papp A→B of O=C(N[C@@H](c1ccccc1)[C@H]1CCCN1)C1=CN(c2ncnc3[nH]ccc23)CCS1 is reported as < 0.3 ×10⁻⁶ cm/s (10 µM; pH 6.5).
With N#Cc1ccc(C[C@H](Nc2nnc(-c3ccc(F)cc3)s2)C(=O)N2CCc3ccccc32)cc1 the Papp A→B was 11.2 ×10⁻⁶ cm/s (100 µM; 2 h).
The Papp A→B of CC(=O)OCc1cc2[nH]c(=S)n(Cc3cccnc3)c(=O)c2cc1Cl is reported as 0.6 ×10⁻⁶ cm/s (10 µM; 90 min; pH 7.4).
NCCOCC(=O)N1CCC[C@H](C(=O)NCc2nc(-c3ccc(C(F)(F)F)cc3)cs2)C1 gave a Papp A→B of 0.1 ×10⁻⁶ cm/s (pH 7.4).
For COc1ccc(-c2coc3cc(O)cc(O)c3c2=O)cc1, the Papp A→B was 20.4 ×10⁻⁶ cm/s (100 µg/mL; 2 h).
The Papp A→B of O=c1c2cc(Cl)c(CO)cc2[nH]c(=S)n1Cc1cccnc1 is reported as 12.3 ×10⁻⁶ cm/s (10 µM; 90 min; pH 7.4).
For COc1ccccc1OCCNCC(O)COc1cccc2[nH]c3ccccc3c12 (stereo not shown), the Papp A→B was 4.98 ×10⁻⁶ cm/s (5 µM; 2 h).
N#Cc1ccc(C[C@H](Nc2c(Nc3ccc(Br)cc3)c(=O)c2=O)C(=O)N2CCc3ccccc32)cc1 has a Papp A→B of 2 ×10⁻⁶ cm/s (100 µM; 2 h).
For C[C@@H]1O[C@@H](OC[C@H]2O[C@@H](Oc3c(-c4ccc(O)c(O)c4)oc4cc(O)cc(O)c4c3=O)[C@H](O)[C@@H](O)[C@@H]2O)[C@H](O)[C@H](O)[C@H]1O, the Papp A→B was 0.293 ×10⁻⁶ cm/s (200 µg/mL).
CN(C)CC(=O)OCc1cc2[nH]c(=S)n(Cc3cccnc3)c(=O)c2cc1Cl has a Papp A→B of 42.5 ×10⁻⁶ cm/s (10 µM; 90 min; pH 7.4).
With O=C(NCc1nc(-c2ccc(C(F)(F)F)cc2)cs1)[C@H]1CCCN(C(=O)COCCN2CCCC2)C1 the Papp A→B was 1.8 ×10⁻⁶ cm/s (pH 7.4).
